Measurements published in ChEMBL document CHEMBL1142885, “Evaluation of [11C]hemicholinium-15 and [18F]hemicholinium-15 as new potential PET tracers for the high-affinity choline uptake system in the heart” (Bioorg Med Chem, 2007).

How the values were obtained:
Conditions in all cases: in vivo
[1] = Biodistribution in Fisher rat atrioventricular node at 1 to 3 mCi, iv after 20 mins; assay type: ADME, organism-based
Summary of the method: (§1)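 Fisher rats (200–300 g) given [¹¹C]HC-15 or [¹⁸F]HC-15 (1–3 mCi, sub-pharmacologic) by tail-vein iv injection under conscious restraint. Sacrificed by decapitation under halothane anesthesia at 20 min, tissues excised and weighed, decay-corrected radioactivity gamma-counted. Expressed as %ID and %ID/g; values are the average of four rats.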

[2] = Biodistribution in Fisher rat skeletal muscle s at 1 to 3 mCi, iv after 20 mins; assay type: ADME, organism-based, Muscle tissue; summary of the method: as §1
Kidney = assay: Biodistribution in Fisher rat kidney at 1 to 3 mCi, iv after 20 mins; assay type: ADME, organism-based; summary of the method: as §1
Brain = assay: Biodistribution in Fisher rat brain at 1 to 3 mCi, iv after 20 mins; assay type: ADME, organism-based; summary of the method: as §1
Blood = assay: Biodistribution in Fisher rat blood at 1 to 3 mCi, iv after 20 mins; assay type: ADME, organism-based; summary of the method: as §1
[3] = Biodistribution in Fisher rat left atrium at 1 to 3 mCi, iv after 20 mins; assay type: ADME, organism-based, Cardiac atrium; summary of the method: as §1
[4] = Biodistribution in Fisher rat right atrium at 1 to 3 mCi, iv after 20 mins; assay type: ADME, organism-based, Cardiac atrium; summary of the method: as §1
Lung = assay: Biodistribution in Fisher rat lung at 1 to 3 mCi, iv after 20 mins; assay type: ADME, organism-based; summary of the method: as §1
[5] = Biodistribution in Fisher rat left ventricle at 1 to 3 mCi, iv after 20 mins; assay type: ADME, organism-based, Heart left ventricle; summary of the method: as §1
[6] = Biodistribution in Fisher rat right ventricle at 1 to 3 mCi, iv after 20 mins; assay type: ADME, organism-based, Heart right ventricle; summary of the method: as §1
Septum = assay: Biodistribution in Fisher rat septum at 1 to 3 mCi, iv after 20 mins; assay type: ADME, organism-based; summary of the method: as §1
Solar plexus = assay: Biodistribution in Fisher rat solar plexus at 1 to 3 mCi, iv after 20 mins; assay type: ADME, organism-based; summary of the method: as §1
[7] = Biodistribution in Fisher rat urine at 1 to 3 mCi, iv after 20 mins; assay type: ADME, organism-based; summary of the method: as §1
Liver = assay: Biodistribution in Fisher rat liver at 1 to 3 mCi, iv after 20 mins; assay type: ADME, organism-based; summary of the method: as §1

Drug uptake [1] [% ID/g]	Drug uptake [2] [% ID/g]	Drug uptake (Kidney) [% ID/g]	Drug uptake (Brain) [% ID/g]	Drug uptake (Blood) [% ID/g]	Drug uptake [3] [% ID/g]	Drug uptake [4] [% ID/g]	Drug uptake (Lung) [% ID/g]	Drug uptake [5] [% ID/g]	Drug uptake [6] [% ID/g]	Drug uptake (Septum) [% ID/g]	Drug uptake (Solar plexus) [% ID/g]	Drug uptake [7] [% ID/g]	Drug uptake (Liver) [% ID/g]	SMILES
1.083	0.091	3.618	0.022	0.181	0.526	0.488	1.302	0.859	1.316	0.01	0.938	31.835	6.284	C[N+]1([11CH3])CCOC(O)(c2ccccc2)C1.O=S(=O)([O-])C(F)(F)F (stereo not drawn)
0.793	0.145	11.651	0.046	0.201	0.796	0.756	3.423	1.28	0.037	1.557	0.744	17.434	4.378	C[N+]1(C[18F])CCOC(O)(c2ccccc2)C1.O=S(=O)([O-])C(F)(F)F (stereo not drawn)
